According to ChEMBL document CHEMBL4823332, “Discovery and Development of Cyclic Peptide Inhibitors of CIB1” (ACS Med Chem Lett, 2021):
Starred links: 1 amine or outer side, 2 acyl side, 3 side chain; linkers in the order of their positions; H or OH if unused. Positions of bridges follow the written chain, without caps; N, C: chain ends. Non-standard residues stand in square brackets, D forms with d. Residues, ends and D or L forms follow the SMILES beside them. ξ: configuration not given here. *: point of attachment. NMeW = CN[C@@H](Cc1c[nH]c2ccccc12)C(=O)O; NH(CH2CH2O)2(CH2)6Cl = ClCCCCCCOCCOCCN*; Ala(2-furyl) = N[C@@H](Cc1ccco1)C(=O)O; NMeY = CN[C@@H](Cc1ccc(O)cc1)C(=O)O; Suc = O=C(CCC(=O)[*:2])[*:1]; hLeu = CC(C)CC[C@H](N)C(=O)O; ξhLeu = CC(C)CCC(N)C(=O)O; NMeA = CN[C@@H](C)C(=O)O; Nle = CCCC[C@H](N)C(=O)O

Tests used:
[1] = Cytotoxicity against human MDA-MB-231 cells assessed as cell death at 30 uM incubated for 24 hrs by trypan blue assay; type: cell-based; conditions: mda-mb-231, 24 h
[2] = Stability in human MDA-MB-468 cell lysates assessed as compound remaining at 150 uM after 24 hrs by LCMS method; type: ADME, subcellular; conditions: read-out: Stabilty
How it was run: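 Peptides were incubated in MDA-MB-468 cell lysates at 37 °C.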

MDA-MB-468 = test: Cytotoxicity against human MDA-MB-468 cells assessed as cell death at 30 uM incubated for 24 hrs by trypan blue assay; type: functional
[3] = target: T1, Calcium and integrin-binding protein 1 (Homo sapiens, UniProt Q99828); test: Displacement of Alexa Fluor 647 labelled UNC10245092 peptide from CIB1 (unknown origin) preincubated for 20 mins followed by Alexa-CIB1 phage peptide addition and measured after 20 to 30 mins by TR-FRET assay
T1 sequence (Q99828 whole entry): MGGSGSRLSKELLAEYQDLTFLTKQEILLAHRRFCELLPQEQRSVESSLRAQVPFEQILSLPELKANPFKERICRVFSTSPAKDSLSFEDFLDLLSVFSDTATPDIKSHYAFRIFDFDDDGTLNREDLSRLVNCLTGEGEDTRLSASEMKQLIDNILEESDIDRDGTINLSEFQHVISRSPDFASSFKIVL

| IC50 [3] [nM] | Molecule | Activity [1] [%] | remaining at 24 h, 150 µM [2] [%] | Activity (MDA-MB-468) [%] |
| --- | --- | --- | --- | --- |
| 190 | CC[C@H](C)[C@@H]1NC(=O)[C@H](CC(C)C)NC(=O)[C@H](Cc2c[nH]c3ccccc23)N(C)C(=O)[C@H](Cc2ccc(O)cc2)NC(=O)[C@@H]2CCCN2C(=O)C(CCC(C)C)NC(=O)[C@H](C)N(C)C(=O)[C@H](Cc2ccc(O)cc2)NC(=O)CSC[C@@H](C(N)=O)NC(=O)[C@H](Cc2c[nH]c3ccccc23)NC(=O)[C@H](CC(N)=O)NC1=O (stereo partly specified) ({CH2CO}-Y[NMeA][ξhLeu]PY[NMeW]LINWC-NH2; thioether N-11) |  |  |  |
| 1500 | CCCC[C@@H]1NC(=O)[C@H](Cc2ccc(O)cc2)NC(=O)CSC[C@@H](C(N)=O)NC(=O)[C@H](Cc2c[nH]c3ccccc23)NC(=O)[C@H](Cc2ccco2)NC(=O)[C@H]([C@@H](C)CC)NC(=O)[C@H](CC(C)C)NC(=O)[C@H](Cc2c[nH]c3ccccc23)NC(=O)[C@H](Cc2ccc(O)cc2)NC(=O)[C@@H]2CCCN2C(=O)[C@H](CCC(C)C)NC1=O ({CH2CO}-Y[Nle][hLeu]PYWLI[Ala(2-furyl)]WC-NH2; thioether N-11) |  |  |  |
| 1800 | CC[C@H](C)[C@@H]1NC(=O)[C@H](CC(C)C)NC(=O)[C@H](Cc2c[nH]c3ccccc23)NC(=O)[C@H](Cc2ccc(O)cc2)N(C)C(=O)[C@@H]2CCCN2C(=O)[C@H](CCC(C)C)NC(=O)[C@H](C)NC(=O)[C@H](Cc2ccc(O)cc2)N(C)C(=O)CSC[C@@H](C(N)=O)NC(=O)[C@H](Cc2c[nH]c3ccccc23)NC(=O)[C@H](CC(N)=O)NC1=O ({CH2CO}-[NMeY]A[hLeu]P[NMeY]WLINWC-NH2; thioether N-11) |  |  |  |
| > 10000 | Ac-YKQPYWLINWA-NH2 |  |  |  |

The next lines start with the molecule.

| Molecule | IC50 [3] [nM] | Activity [1] [%] | remaining at 24 h, 150 µM [2] [%] | Activity (MDA-MB-468) [%] |
| --- | --- | --- | --- | --- |
| CC[C@H](C)[C@@H]1NC(=O)[C@H](CC(C)C)NC(=O)[C@H](Cc2c[nH]c3ccccc23)NC(=O)[C@H](Cc2ccc(O)cc2)NC(=O)[C@@H]2CCCN2C(=O)[C@H](CCC(N)=O)NC(=O)[C@H](C)NC(=O)[C@H](Cc2ccc(O)cc2)NC(=O)CSC[C@@H](C(N)=O)NC(=O)[C@H](Cc2c[nH]c3ccccc23)NC(=O)[C@H](CC(N)=O)NC1=O ({CH2CO}-YAQPYWLINWC-NH2; thioether N-11) | 9 | 1.5 | 21.9 | 2.7 |
| CCCC[C@@H]1NC(=O)[C@H](Cc2ccc(O)cc2)NC(=O)CSC[C@@H](C(N)=O)NC(=O)[C@H](Cc2c[nH]c3ccccc23)NC(=O)[C@H](CC(C)C)NC(=O)[C@H]([C@@H](C)CC)NC(=O)[C@H](CC(C)C)NC(=O)[C@H](Cc2c[nH]c3ccccc23)NC(=O)[C@H](Cc2ccc(O)cc2)NC(=O)[C@@H]2CCCN2C(=O)[C@H](CCC(N)=O)NC1=O ({CH2CO}-Y[Nle]QPYWLILWC-NH2; thioether N-11) | 59 | 1.1 | 62.2 | 3.4 |
| CSCC[C@H](NC(=O)[C@H](C)NC(=O)CNC(=O)[C@H](Cc1ccc(O)cc1)NC(=O)[C@H](C)NC(=O)[C@H](Cc1ccccc1)NC(=O)[C@H](CO)NC(=O)CNC(=O)CNC(=O)[C@H](CC(=O)O)NC(=O)[C@H](CCC(=O)O)NC(=O)[C@H](CCC(N)=O)NC(=O)[C@@H]1CCCN1C(=O)[C@H](CCCNC(=N)N)NC(=O)[C@H](CCCNC(=N)N)NC(=O)[C@H](CCCNC(=N)N)NC(=O)[C@H](CCC(N)=O)NC(=O)[C@H](CCCNC(=N)N)NC(=O)[C@H](CCCNC(=N)N)NC(=O)[C@H](CCCCN)NC(=O)[C@H](CCCCN)NC(=O)[C@H](CCCNC(=N)N)NC(=O)CNC(=O)CCC(=O)NCCOCCOCCCCCCCl)C(=O)N[C@@H](CCCCN)C(=O)N[C@@H](C)C(=O)N[C@@H](CC(C)C)C(=O)N[C@@H](C)C(=O)NCC(N)=O ({NH(CH2CH2O)2(CH2)6Cl-Suc}-GRKKRRQRRRPQEDGGSFAYGAMKALAG-NH2) | > 10000 | 1.9 | 0 | 1.1 |
